Results on nine compounds are retold here after ChEMBL document CHEMBL4261491, “Synthesis and synergistic antifungal effects of monoketone derivatives of curcumin against fluconazole-resistant Candida spp” (Medchemcomm, 2017).

Data set [1] concerns Pichia kudriavzevii. As to the kind of experiment: Antifungal activity against fluconazole-resistant Candida krusei clinical isolate 2159 in presence of 8 ug/ml fluconazole by broth microdilution method. It is filed as functional. The note with it: for MIC80: Pichia kudriavzevii, isolate 2159. An outline of the steps:
(§1)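 Broth microdilution per CLSI/NCCLS M27-A2 against FLC-resistant clinical isolates. MIC80 read for each compound alone and with fluconazole at 8.0 μg ml–1. C. albicans ATCC 90028 served as quality control. Curcumin was the positive control.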
(In general: Broth dilution looks for growth in wells or tubes with falling amounts of substance.)

In data set [2] the test system is Pichia kudriavzevii. As to the kind of experiment: Antifungal activity against fluconazole-resistant Candida krusei clinical isolate 2159 by broth microdilution method. It is filed as functional. An outline of the steps: as §1
The subject of data set [3] is Candida tropicalis. As to the kind of experiment: Antifungal activity against fluconazole-resistant Candida tropicalis clinical isolate 087 in presence of 8 ug/ml fluconazole by broth microdilution method. In kind it is functional. The following applies: for MIC80: Candida tropicalis, isolate 087. An outline of the steps: as §1
Data set [4] relates to Candida tropicalis. As to the kind of experiment: Antifungal activity against fluconazole-resistant Candida tropicalis clinical isolate 087 by broth microdilution method. It is filed as functional. An outline of the steps: as §1
Data set [5] relates to Candida albicans. As to the kind of experiment: Antifungal activity against fluconazole-resistant Candida albicans clinical isolate 103 in presence of 8 ug/ml fluconazole by broth microdilution method. It is filed as functional. The note with it: for MIC80: Candida albicans, isolate 103. In outline: as §1
The subject of data set [6] is Candida albicans. As to the kind of experiment: Antifungal activity against fluconazole-resistant Candida albicans clinical isolate 103 by broth microdilution method. In kind it is functional. An outline of the steps:
as §1

Data set [7] in a line: Cytotoxicity against HUVEC assessed as cell viability at 32 ug/ml after 24 hrs by MTT assay relative to control. It is filed as cell-based. The following applies: human, HUVEC cells; read-out: Activity. In outline:
(§2)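 HUVECs grown in DMEM with 10% FCS and 100 μg ml–1 streptomycin, 5% CO2, 37 °C. Cells exposed to compounds at 16 and 32 μg ml–1 for 24 h, then incubated with MTT solution (5 mg ml–1) for 3 h. Optical density read at 570 nm. Viability expressed as percentage relative to drug-free control.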

A short description of data set [8]: Cytotoxicity against HUVEC assessed as cell viability at 16 ug/ml after 24 hrs by MTT assay relative to control. The following applies: human, HUVEC cells; read-out: Activity. It is filed as cell-based. In outline: as §2
Background: Tetrazolium assays rely on reduction of a dye to a coloured formazan, in cell work by metabolically active cells.

One may read the MIC80 as the lowest concentration that inhibits either 80% of growth or 80% of the strains tested, depending on the study.

For `COc1ccc(/C=C/C(=O)/C=C/c2ccc(OC)cc2)cc1`, the “fractional inhibitory concentration index (FICI)” value in data set [1], in data set [3] and in data set [5] was more than 1.06 each time. The MIC80 in data set [1], in data set [2], in data set [3], in data set [4], in data set [5] and in data set [6] was more than 64 µg/mL throughout.

As for `O=C1/C(=C/c2ccc3c(c2)OCO3)CC/C1=C\c1ccc2c(c1)OCO2`, the “fractional inhibitory concentration index (FICI)” value is given as more than 1.06 in data set [1], 1.06 in data set [3] and more than 1.06 in data set [5]. Also, the MIC80 in data set [1] was more than 64 µg/mL; in data set [2], more than 64 µg/mL; in data set [3], 64 µg/mL; in data set [4], more than 64 µg/mL; in data set [5], more than 64 µg/mL; in data set [6] it was more than 64 µg/mL.

Regarding `O=C(/C=C/c1ccco1)/C=C/c1ccco1`, the results for the “fractional inhibitory concentration index (FICI)” value in data set [1], in data set [3] and in data set [5] were more than 1.06, 0.313 and more than 1.06, respectively. In addition, the MIC80 in data set [1] was more than 64 µg/mL; in data set [2], more than 64 µg/mL; in data set [3], 16 µg/mL; in data set [4] it was more than 64 µg/mL; in data set [5] it was more than 64 µg/mL; in data set [6] it was more than 64 µg/mL.

Consider `COc1cccc(/C=C2\CC/C(=C\c3cccc(OC)c3OC)C2=O)c1OC`, for which the “fractional inhibitory concentration index (FICI)” value in data set [1], in data set [3] and in data set [5] was more than 1.06 each time. For the same compound, the MIC80 in data set [1], in data set [2], in data set [3], in data set [4], in data set [5] and in data set [6] was more than 64 µg/mL in each case.

For `O=C1/C(=C/c2ccco2)CC/C1=C\c1ccco1`, the “fractional inhibitory concentration index (FICI)” value in data set [1] is more than 1.06; in data set [3], 0.188; in data set [5], more than 1.06. Further, the MIC80 in data set [1] was more than 64 µg/mL; in data set [2], more than 64 µg/mL; in data set [3], 8 µg/mL; in data set [4], more than 64 µg/mL; in data set [5], more than 64 µg/mL; in data set [6] it was more than 64 µg/mL. The viability at 24 h, 32 ug/ml in data set [7] worked out at 69%. Besides, the viability at 24 h, 16 ug/ml in data set [8] amounted to 86%.

Regarding `O=C1/C(=C/c2ccc(O)cc2)CC/C1=C\c1ccc(O)cc1`, the “fractional inhibitory concentration index (FICI)” value in data set [1] is given as more than 1.06; in data set [3], 0.188; in data set [5] it was more than 1.06. In addition, the MIC80 in data set [1] was more than 64 µg/mL; in data set [2], more than 64 µg/mL; in data set [3], 8 µg/mL; in data set [4] it was more than 64 µg/mL; in data set [5], more than 64 µg/mL; in data set [6], more than 64 µg/mL. Also, the viability at 24 h, 32 ug/ml in data set [7] stood at 60%. Moreover, in data set [8], the viability at 24 h, 16 ug/ml came to 69%.

For the compound `O=C(/C=C/c1ccc(F)cc1)/C=C/c1ccc(F)cc1`, the “fractional inhibitory concentration index (FICI)” value in data set [1] is more than 1.06; in data set [3], 0.188; in data set [5], more than 1.06. Also, the MIC80 in data set [1] was more than 64 µg/mL; in data set [2] it was more than 64 µg/mL; in data set [3], 8 µg/mL; in data set [4], more than 64 µg/mL; in data set [5], more than 64 µg/mL; in data set [6] it was more than 64 µg/mL. For the same compound, in data set [7], the viability at 24 h, 32 ug/ml is 43%. The viability at 24 h, 16 ug/ml in data set [8] was 64%.

Take `COc1ccc(/C=C2\CC/C(=C\c3ccc(OC)c(OC)c3)C2=O)cc1OC`: the “fractional inhibitory concentration index (FICI)” value in data set [1] is more than 1.06; in data set [3] it was 0.313; in data set [5] it was more than 1.06. The MIC80 in data set [1] was more than 64 µg/mL; in data set [2], more than 64 µg/mL; in data set [3] it was 16 µg/mL; in data set [4] it was more than 64 µg/mL; in data set [5], more than 64 µg/mL; in data set [6], more than 64 µg/mL.

`CN(C)c1ccc(/C=C2\CC/C(=C\c3ccc(N(C)C)cc3)C2=O)cc1`: the “fractional inhibitory concentration index (FICI)” value in data set [1] is given as more than 1.06; in data set [3], 1.06; in data set [5] it was more than 1.06. Further, the MIC80 was more than 64 µg/mL in data set [1]; more than 64 µg/mL in data set [2]; 64 µg/mL in data set [3]; more than 64 µg/mL in data set [4]; more than 64 µg/mL in data set [5]; more than 64 µg/mL in data set [6].
